pEC50: −log10 of the molar value. “And” between values parts separate entries of the source, which are not always exact repeats. Identical values can stand only once.
How the values were obtained:
[1] = organism: Felis catus; test: The mean ocular irritation in the treated eyes. An arbitrary scale of from 0 to 3 was used, 0 indicates absence of irritation and 3 complete closure of the lids. The effect was tested in cats at a dose of 1.0 (ug/eye); type: functional
In short: (§1)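 Ocular irritation was scored in the treated eye of trained female cats, 2–3 kg. Drug was given as one topical 20 µL drop in 0.9% NaCl with 0.5% polysorbate 80. The contralateral eye got vehicle only.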

[2] = organism: Felis catus; test: The maximal difference in Intraocular Pressure (IOP) between treated and control eyes. The effect was tested in cats at a dose of 1.0 (ug/eye); type: functional
In short: (§2)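 Domestic female cats, 2–3 kg, trained for IOP measurement. One eye received a topical drop (20 µL) of drug in 0.9% NaCl with 0.5% polysorbate 80; the other eye received vehicle. IOP was read by pneumatonometer under oxibuprocain local anaesthesia before dosing and at 1, 3, 6 and 23 h. The maximal treated-minus-control difference was taken. Area between curves is the treated-eye AUC minus control-eye AUC, per animal.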

[3] = system: Monkey; test: The maximal difference in Intraocular Pressure (IOP) measured in treated and control eyes. The effect was tested in monkey at a dose of 3.0 (ug/eye); type: functional, Cercopithecidae
In short: (§3)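 Cynomolgus monkeys trained for IOP measurement were sedated with ketamine (2–3 mg/kg) for transport and seated in restraint chairs under oxibuprocain local anaesthesia. One eye received a 10 µL drop of drug in 0.9% NaCl/0.5% polysorbate 80; the fellow eye received vehicle. IOP was read by pneumatonometer calibrated for monkey eyes before dosing and at 1, 2, 4 and 6 h. Matched-pair t test, n = 6.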

[4] = organism: Felis catus; test: The mean area between curves for Intraocular Pressure (IOP) measured in treated and control eyes. The effect was tested in cats at a dose of 10.0 (ug/eye); type: functional; in short: as §2
[5] = organism: Felis catus; test: The mean ocular irritation in the treated eyes. An arbitrary scale of from 0 to 3 was used, 0 indicates absence of irritation and 3 complete closure of the lids. The effect was tested in cats at a dose of 3.0 (ug/eye); type: functional; in short: as §1
[6] = organism: Oryctolagus cuniculus; test: The maximal difference in conjunctival hyperemia between treated and control eyes. The effect was tested in rabbit at a dose of 0.5 (ug/eye)
[7] = organism: Felis catus; test: The mean area between curves for pupil diameter between treated and control eyes. The effect was tested in cats at a dose of 1.0 (ug/eye); type: functional
In short: (§4)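 Trained female cats, 2–3 kg, were dosed unilaterally with one 20 µL topical drop of drug in 0.9% NaCl/0.5% polysorbate 80, with vehicle in the contralateral eye. Horizontal pupil diameter was measured with a millimetre ruler under constant 10 lux illumination before dosing and at 1, 3, 6 and 23 h. Reported as maximal treated–control difference or as area between curves, per animal.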

[8] = organism: Felis catus; test: The maximal difference in Intraocular Pressure (IOP) between treated and control eyes. The effect was tested in cats at a dose of 10.0 (ug/eye); type: functional; in short: as §2
[9] = organism: Felis catus; test: The mean ocular irritation in the treated eyes. An arbitrary scale of from 0 to 3 was used, 0 indicates absence of irritation and 3 complete closure of the lids. The effect was tested in cats at a dose of 10.0 (ug/eye); type: functional; in short: as §1
[10] = organism: Felis catus; test: The mean area between curves for pupil diameter between treated and control eyes. The effect was tested in cats at a dose of 3.0 (ug/eye); type: functional; in short: as §4
[11] = organism: Felis catus; test: The maximal difference in […] pupil diameter between treated and control eyes. The effect was tested in cats at a dose of 1.0 (ug/eye); type: functional; in short: as §4
[12] = organism: Felis catus; test: The maximal difference in […] pupil diameter between treated and control eyes. The effect was tested in cats at a dose of 3.0 (ug/eye); type: functional; in short: as §4
[13] = organism: Felis catus; test: The mean area between curves for Intraocular Pressure (IOP) measured in treated and control eyes. The effect was tested in cats at a dose of 3.0 (ug/eye); type: functional; in short: as §2
[14] = organism: Oryctolagus cuniculus; test: The mean area between curves for conjunctival hyperemia between treated and control eyes. The effect was tested in rabbit at a dose of 0.5 (ug/eye)
[15] = organism: Felis catus; test: The maximal difference in Intraocular Pressure (IOP) between treated and control eyes. The effect was tested in cats at a dose of 3.0 (ug/eye); type: functional; in short: as §2
[16] = organism: Felis catus; test: The mean area between curves for pupil diameter between treated and control eyes. The effect was tested in cats at a dose of 10.0 (ug/eye); type: functional; in short: as §4
[17] = organism: Felis catus; test: The mean area between curves for Intraocular Pressure (IOP) measured in treated and control eyes. The effect was tested in cats at a dose of 1.0 (ug/eye); type: functional; in short: as §2
[18] = system: Monkey; test: The mean area between curves for Intraocular Pressure (IOP) measured in treated and control eyes. The effect was tested in monkey at a dose of 3.0 (ug/eye); type: functional, Cercopithecidae; in short: as §3
[19] = organism: Felis catus; test: The maximal difference in […] pupil diameter between treated and control eyes. The effect was tested in cats at a dose of 10.0 (ug/eye); type: functional; in short: as §4
[20] = organism: Oryctolagus cuniculus; test: The mean area between curves for conjunctival hyperemia between treated and control eyes. The effect was tested in rabbit at a dose of 0.1 (ug/eye)
[21] = organism: Oryctolagus cuniculus; test: The maximal difference in conjunctival hyperemia between treated and control eyes. The effect was tested in rabbit at a dose of 0.1 (ug/eye)
[22] = organism: Felis catus; test: Concentration giving half-maximal contraction of the cat iris sphincter muscle was determined in vitro; type: functional
In short: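 Compounds were tested as hydrolysed free acids on isolated cat iris sphincter in organ baths. Bath solution was bicarbonate physiological saline with glucose plus indomethacin 2.8 × 10⁻⁶ M, atropine 10⁻⁷ M and propranolol 10⁻⁶ M. Resting tension was 150 mg, with at least 30 min equilibration. Cumulative dosing was at 5–10 min intervals. Isometric contraction was normalised to each tissue's maximum, averaged over four preparations, and fitted with a Hill equation for EC50.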

| Structure (SMILES) | pEC50 ([22]; Felis catus, Sphincter muscle) | Irritation [1] [arbitrary units] | Imax [2] [mmHg] | I ABC [4] | Irritation [5] [arbitrary units] | Hmax [6] | P ABC [7] | Imax [8] [mmHg] | P ABC [10] | Pmax [11] [mm] | Pmax [12] [mm] | I ABC [13] | H ABC [14] | Imax [15] [mmHg] | P ABC [16] | I ABC [17] | Pmax [19] [mm] | other results |
| --- | --- | --- | --- | --- | --- | --- | --- | --- | --- | --- | --- | --- | --- | --- | --- | --- | --- | --- |
| CC(C)OC(=O)CCC/C=C\C[C@@H]1[C@@H](/C=C/[C@@H](O)CCc2cccc(Br)c2)[C@H](O)C[C@@H]1O |  | 0.2 | -1 | <-49 | 0.3 | <1.5 | <-99 | <-3.3 | <-125 | < 6.3 | < -6.8 | -42.5 | 4.8 | -2.7 | <-138 | -12.9 | < -6.7 | Imax [3]: -2 mmHg; Irritation [9]: 0.2 arbitrary units; I ABC [18]: -6.5 |
| CC(C)OC(=O)CCC/C=C\C[C@@H]1[C@@H](/C=C/[C@H](O)CCc2cccc(Br)c2)[C@H](O)C[C@@H]1O |  | 0 | <1.2 |  | 0 | <1.2 | <-50.3 |  | <-71 | < -3.8 | < -5.3 | -6.2 | <2 | -2 |  | 0.2 |  | Imax [3]: -1.4 mmHg; I ABC [18]: -6 |
| CC(C)OC(=O)CCC/C=C\C[C@@H]1[C@@H](/C=C/[C@H](O)CCc2ccc(-c3ccccc3)cc2)[C@H](O)C[C@@H]1O |  |  | <-1 | -2 |  | <0.5 | 1.8 | -0.3 |  | 0.5 |  |  | 0.7 |  | -3.8 | -8.3 | < -0.8 |  |
| CC(C)OC(=O)CCC/C=C\C[C@@H]1[C@@H](/C=C/[C@H](O)CCc2ccc(Br)cc2)[C@H](O)C[C@@H]1O |  | 0.5 | -1 | -10 | 0.2 | <0.7 | -27 | <-2 | -2.2 | < -2.2 | -0.7 | <-17 | 0.6 | <-2 | -23 | -14 | < -2.3 | H ABC [20]: 0.3; Hmax [21]: 0.2; Irritation [9]: 0 arbitrary units |
| O=C(O)CCC/C=C\C[C@@H]1[C@@H](/C=C/C(O)CCc2cccc(Br)c2)[C@H](O)C[C@@H]1O (stereo partly specified) |  |  |  |  |  |  |  |  |  |  |  |  |  |  |  |  |  | pEC50 [22]: 7.48 and 8.31 |

Further lines, with some results ahead:

| pEC50 ([22]; Felis catus, Sphincter muscle) | Structure (SMILES) | Irritation [1] [arbitrary units] | Imax [2] [mmHg] | I ABC [4] | Irritation [5] [arbitrary units] | Hmax [6] | P ABC [7] | Imax [8] [mmHg] | P ABC [10] | Pmax [11] [mm] | Pmax [12] [mm] | I ABC [13] | H ABC [14] | Imax [15] [mmHg] | P ABC [16] | I ABC [17] | Pmax [19] [mm] | other results |
| --- | --- | --- | --- | --- | --- | --- | --- | --- | --- | --- | --- | --- | --- | --- | --- | --- | --- | --- |
| 5.68 | O=C(O)CCC/C=C\C[C@@H]1[C@@H](/C=C/[C@H](O)CCc2ccc(Br)cc2)[C@H](O)C[C@@H]1O |  |  |  |  |  |  |  |  |  |  |  |  |  |  |  |  |  |
| 8.37 | Cc1cccc(CCC(O)/C=C/[C@@H]2[C@@H](C/C=C\CCCC(=O)O)[C@@H](O)C[C@H]2O)c1 (stereo partly specified) |  |  |  |  |  |  |  |  |  |  |  |  |  |  |  |  |  |
| 8.17 | CCCCC[C@H](O)/C=C/[C@@H]1[C@@H](C/C=C\CCCC(=O)O)[C@@H](O)C[C@H]1O [DINOPROST] |  |  |  |  |  |  |  |  |  |  |  |  |  |  |  |  |  |
